Results reported in ChEMBL document CHEMBL1132183 (J Med Chem, 1999).

How the values were obtained:
[1] = molecular target: Serotonin 2 (5-HT2) receptor (Rattus norvegicus, UniProt P30994+P08909+P14842); test: Displacement of [3H]ketanserin from rat brain 5-hydroxytryptamine 2 receptor
Outline: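 Rat cerebral cortex membranes (male Sprague–Dawley) in Tris-HCl pH 7.4 with 10 μM pargiline and 0.1% ascorbic acid were incubated 20 min at 37 °C with 0.7–1.3 nM [3H]ketanserin (5-HT2A). Nonspecific binding was defined by 2 μM ketanserin. Bound label was counted after filtration, and Ki was derived by Cheng–Prusoff.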

[2] = molecular target: T1, 5-hydroxytryptamine receptor 1A (Homo sapiens) (UniProt P08908); test: Eudisimic ratio(ER) is the antilog of the defference between the pKb and pD2 values against 5-hydroxytryptamine 1A receptor; type: functional
T1 sequence (whole entry): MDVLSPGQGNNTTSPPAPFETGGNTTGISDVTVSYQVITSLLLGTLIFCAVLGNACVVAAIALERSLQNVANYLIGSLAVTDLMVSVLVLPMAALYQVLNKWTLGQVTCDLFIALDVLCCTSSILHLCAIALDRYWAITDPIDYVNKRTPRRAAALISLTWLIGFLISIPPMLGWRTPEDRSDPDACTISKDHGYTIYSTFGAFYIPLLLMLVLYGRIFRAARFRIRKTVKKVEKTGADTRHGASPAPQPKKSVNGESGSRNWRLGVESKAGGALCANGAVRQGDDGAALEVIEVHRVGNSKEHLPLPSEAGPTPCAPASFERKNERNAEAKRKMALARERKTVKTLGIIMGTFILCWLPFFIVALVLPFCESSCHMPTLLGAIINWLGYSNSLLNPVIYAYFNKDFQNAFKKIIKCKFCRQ
Outline: (§1)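 Eudismic ratio is the antilog of the difference between the pKb (functional α1 tissue assays) or pD2 (5-HT1A [35S]GTPγS stimulation) of the eutomer and that of its distomer.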

[3] = molecular target: T2, Alpha-1D adrenergic receptor (Homo sapiens, UniProt P25100); test: Ability to displace [3H]prazosin from human cloned Alpha-1D adrenergic receptor
T2 sequence (P25100 whole entry): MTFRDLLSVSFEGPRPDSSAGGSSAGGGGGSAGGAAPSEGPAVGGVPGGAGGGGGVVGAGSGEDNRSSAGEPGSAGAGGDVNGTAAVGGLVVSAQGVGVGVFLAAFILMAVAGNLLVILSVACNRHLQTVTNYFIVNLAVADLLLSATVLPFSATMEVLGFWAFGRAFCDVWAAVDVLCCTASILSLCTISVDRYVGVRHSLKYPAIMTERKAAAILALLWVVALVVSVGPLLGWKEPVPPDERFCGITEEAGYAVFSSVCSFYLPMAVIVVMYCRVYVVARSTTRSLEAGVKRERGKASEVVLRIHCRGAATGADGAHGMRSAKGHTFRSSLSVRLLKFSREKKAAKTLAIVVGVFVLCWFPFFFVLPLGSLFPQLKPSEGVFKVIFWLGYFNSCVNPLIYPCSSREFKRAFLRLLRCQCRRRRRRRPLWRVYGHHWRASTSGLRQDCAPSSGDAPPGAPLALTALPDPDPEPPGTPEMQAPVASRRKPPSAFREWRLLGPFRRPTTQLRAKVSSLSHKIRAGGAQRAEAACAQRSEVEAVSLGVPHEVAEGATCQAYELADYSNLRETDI
Outline: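 Competition binding at cloned human α1 subtypes stably expressed in CHO cells: membranes (30 μg protein) incubated 30 min at 25 °C in 50 mM Tris-HCl pH 7.4 with 0.1–0.4 nM [3H]prazosin and competitor (1 pM–10 μM). Nonspecific binding with 10 μM phentolamine; filtration and scintillation counting. Ki by Cheng–Prusoff; 2–3 experiments in triplicate.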

[4] = molecular target: T3, Alpha-1B adrenergic receptor (Rattus norvegicus) (UniProt P15823); test: Eudisimic ratio(ER) is the antilog of the defference between the pKb and pD2 values against alpha-1B-adrenoceptor subtype; type: functional; outline: as §1
T3 sequence (whole entry): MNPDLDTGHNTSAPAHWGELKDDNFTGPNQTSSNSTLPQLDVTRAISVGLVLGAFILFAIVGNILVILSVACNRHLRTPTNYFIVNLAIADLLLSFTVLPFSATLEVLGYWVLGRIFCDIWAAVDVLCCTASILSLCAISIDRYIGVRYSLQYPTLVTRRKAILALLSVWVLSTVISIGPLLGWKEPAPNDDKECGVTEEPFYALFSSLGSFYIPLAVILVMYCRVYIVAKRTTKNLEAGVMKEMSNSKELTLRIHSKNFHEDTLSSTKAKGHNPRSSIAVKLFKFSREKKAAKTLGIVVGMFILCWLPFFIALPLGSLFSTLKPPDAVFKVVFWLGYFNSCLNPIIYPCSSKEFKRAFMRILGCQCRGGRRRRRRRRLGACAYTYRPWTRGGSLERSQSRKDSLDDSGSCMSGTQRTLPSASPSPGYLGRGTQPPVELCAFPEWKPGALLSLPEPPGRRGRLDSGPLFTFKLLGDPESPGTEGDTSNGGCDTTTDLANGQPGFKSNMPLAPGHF

[5] = molecular target: T4, Alpha-1D adrenergic receptor (Rattus norvegicus) (UniProt P23944); test: Eudisimic ratio(ER) is the antilog of the defference between the pKb and pD2 values against Alpha-1D adrenergic receptor subtype; type: functional; outline: as §1
T4 sequence (whole entry): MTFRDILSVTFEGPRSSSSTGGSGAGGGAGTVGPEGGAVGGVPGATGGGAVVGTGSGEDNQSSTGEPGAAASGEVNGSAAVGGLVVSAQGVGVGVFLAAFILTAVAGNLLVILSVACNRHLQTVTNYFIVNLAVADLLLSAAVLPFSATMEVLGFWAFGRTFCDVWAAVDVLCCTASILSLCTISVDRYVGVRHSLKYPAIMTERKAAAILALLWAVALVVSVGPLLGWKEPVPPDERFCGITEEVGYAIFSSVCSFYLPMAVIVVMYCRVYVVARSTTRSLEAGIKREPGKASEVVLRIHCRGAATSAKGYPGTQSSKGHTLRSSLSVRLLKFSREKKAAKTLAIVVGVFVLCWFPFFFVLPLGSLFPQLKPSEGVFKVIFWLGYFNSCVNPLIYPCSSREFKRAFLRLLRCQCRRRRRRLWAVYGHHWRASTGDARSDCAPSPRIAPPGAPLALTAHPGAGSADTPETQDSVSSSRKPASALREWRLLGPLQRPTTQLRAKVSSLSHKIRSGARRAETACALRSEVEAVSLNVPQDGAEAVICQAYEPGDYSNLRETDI

SMILES	Log Ki [1]	ER [2]	Ki [3] [nM]	ER [4]	ER [5]
O[C@@H]1[C@H](NC[C@H]2COc3ccccc3O2)CC[C@H]1Oc1ccccc1	< -6	123	7.94	49	
O[C@H]1[C@@H](NC[C@H]2COc3ccccc3O2)CC[C@@H]1Oc1ccccc1	< -6			11	7
